Paper PMC5107128 (Pharmacological research, 2016)

Key:
MMP2 [1] = biological target: T1, MMP2 (Homo sapiens, UniProt P08253); details: cited from earlier work
T1 sequence (P08253 110-660): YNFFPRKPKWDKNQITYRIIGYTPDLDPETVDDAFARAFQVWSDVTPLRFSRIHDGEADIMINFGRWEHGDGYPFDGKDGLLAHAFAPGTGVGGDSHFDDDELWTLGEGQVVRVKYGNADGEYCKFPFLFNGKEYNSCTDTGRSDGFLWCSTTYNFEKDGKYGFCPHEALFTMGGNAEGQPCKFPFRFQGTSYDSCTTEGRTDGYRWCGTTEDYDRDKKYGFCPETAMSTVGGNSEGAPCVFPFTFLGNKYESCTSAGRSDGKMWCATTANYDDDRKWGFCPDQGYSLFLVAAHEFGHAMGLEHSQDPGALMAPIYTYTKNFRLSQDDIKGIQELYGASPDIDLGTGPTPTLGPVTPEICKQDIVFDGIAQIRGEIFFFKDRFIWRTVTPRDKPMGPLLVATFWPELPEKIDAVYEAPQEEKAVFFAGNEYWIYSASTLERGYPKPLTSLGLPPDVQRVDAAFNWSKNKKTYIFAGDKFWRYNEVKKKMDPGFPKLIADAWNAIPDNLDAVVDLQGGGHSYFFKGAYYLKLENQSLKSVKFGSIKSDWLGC

other MMPs = details: cited from earlier work
WM266-4 cells [2] = assay: Transwell Matrigel invasion assay; type: cell-based, human
In short: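 25 × 10^4 WM266-4 cells in suspension were treated with 0.16 or 0.32µM test compound; shMT1-MMP cells got recombinant MMP2 at 25ng/ml. Cells were placed in 8-µm-pore inserts, uncoated or coated with growth-factor-reduced Matrigel, with DMEM plus 5% FBS below. After 24 h, cells on the bottom membrane were fixed in 4% formaldehyde and stained with Coomassie. Stain was extracted in 10% acetic acid and read at […], in triplicate. Invasion % = Matrigel/control insert × 100.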

WM266-4 cells [3] = assay: Scratch migration assay; type: cell-based, human
[4] = cited from earlier work
[5] = cited from earlier work; remark: listed apart in the source
MT1-MMP = MT1-MMP (Homo sapiens, UniProt P50281); assay: MT1-MMP activity assay; type: cell-based; details: WM266-4 cells, 0.32 µM, overnight
In short: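 WM266-4 cells treated overnight with test compound (0.32 µM final). Comparators were a neutralizing antibody (1 μg/ml), recombinant MT1-MMP (0.5 μg/ml) or shMT1-MMP expression. Membranes extracted by three freeze-thaw cycles, sonicated, pelleted (30 min, 13 000 g, 4°C) and resuspended in PBS. Equal protein incubated with fluorogenic substrate Mca-PLGL-Dap(Dnp)-AR-NH2; fluorescence read at Ex/Em […].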

WM266-4 cells [6] = assay: Orthotopic melanoma model: WM266-4 cells intradermally in NOD/SCID mice; type: in vivo
In short: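 Male NOD/SCID mice (5–8 weeks) received 2 × 10^6 luciferase-transduced WM266-4 cells intradermally in dorsal flanks (9 control, 18 treated tumors). Dosing began at about 120 mm3 mean tumor volume: 25 mg/Kg once daily subcutaneously, from 7.5 mg/ml in sterile PBS, filter-sterilized. Tumor volume taken as (w2 × l) × 0.52 and normalized to time 0. Primary tumors resected at day 42. Lung bioluminescence checked twice weekly. Lungs/thymi S100-stained at 30 weeks post-surgery.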

melanoma cell lines = assay: Cell proliferation assay; type: cell-based, human
In short: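 Crystal violet growth assay. Melanoma cells were kept in DMEM with 10% FCS, 1% glutamine and 1% penicillin-streptomycin. They were seeded at 16,000/cm2 in triplicate and treated with 0.32 µM test compound or DMSO vehicle. shMT1-MMP WM266-4 cells received recombinant MMP2 at 25ng/ml. At each time point cells were fixed in 10% buffered formalin and stained with crystal violet. Growth is expressed relative to controls.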

MMP2 [7] = assay: Gelatin zymography of conditioned medium; type: cell-based, human; details: WM266-4 cells, 0.32 µM
In short: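 WM266-4 cells were treated with 0.32µM test compound or DMSO, and serum-free conditioned medium was collected. Medium was concentrated on a 30K cutoff device, and 10 μg protein was run on 8% SDS-PAGE containing 2 mg/ml gelatin. Gels were washed in 2.5% Triton X-100, then incubated overnight at 37°C in 50 mM Tris-HCl, 5 mM CaCl2, 0.1% Triton X-100, pH 7.8. Gels were Coomassie R250-stained 45 min, then destained.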

RAC1 = RAC1 activity assay; type: cell-based, human; details: WM266-4 cells, 0.32 µM, 24 hours
In short: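 Cells at 70% confluency were serum-starved in DMEM with 0.5% serum for 24 h, then serum-free for a further 24 h. They were lysed in the G-LISA kit buffer. Equal protein amounts were added to Rac1-GTP-binding wells, and active RAC1 was read at OD 490 nm.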

prostate cancer = details: cited from earlier work
[8] = WM266-4 cells, recombinant MMP2 25ng/ml

TIMP1: tissue inhibitor of matrix metalloproteinase (TIMP)1
residence time bound to MMP2 (MMP2 [1]): 6.9 min

Nc1ccc(Oc2ccc(S(=O)(=O)CC3CS3)cc2)cc1 (stereo not shown) [ND-322]
inhibition of other MMPs (other MMPs): does not inhibit or poorly inhibits
invasion capacity of WM266-4 melanoma cells (WM266-4 cells [2]; 0.16 and 0.32 µM, 24 hours, dose dependent): inhibited significantly
motility (migration) of WM266-4 melanoma cells (WM266-4 cells [3]; 0.16 and 0.32 µM, dose dependent): inhibited significantly
tolerability in a model of wound healing [4]: well tolerated
crossing of the blood/brain barrier [5]: cross the blood/brain barrier
MT1-MMP activity (MT1-MMP): as effective as antibody neutralization and knockdown
tumor growth compared to controls (WM266-4 cells [6]; 25 mg/Kg/day subcutaneously, NOD/SCID mice): reduced tumor growth significantly
body weight over time (WM266-4 cells [6]; 25 mg/Kg/day, NOD/SCID mice): maintained their weight
tolerability of treatment (WM266-4 cells [6]; 25 mg/Kg/day, NOD/SCID mice): well tolerated
mice presenting with tumor cells in the lungs (lung metastasis) (WM266-4 cells [6]; 30 weeks post-surgery, control animals 90%): 40%
cell growth of several melanoma cell lines (melanoma cell lines; 0.32 µM): inhibited cell growth
MMP2 activation by gelatin zymography (MMP2 [7]): inhibited MMP2 activation
activity of the small GTPase RAC1 (RAC1): reduce the activity

O=S(=O)(CC1CS1)c1ccc(Oc2ccccc2)cc1 (stereo not shown) [SB-3CT, reference compound]
bone metastasis in a xenograft model of prostate cancer (prostate cancer): effectively prevent bone metastasis
crossing of the blood/brain barrier [5]: cross the blood/brain barrier

B1: recombinant active MMP2: recombinant active MMP2 added to cells at 25ng/ml (protein, UniProt P08253 110-660, looked up)
72 kDa type IV collagenase: T1 sequence (P08253 110-660)
rescue of cell invasion in cells expressing shMT1-MMP (WM266-4 cells [2]; [8]): rescued
rescue of cell motility in cells expressing shMT1-MMP (WM266-4 cells [3]; WM266-4 cells, recombinant MMP2 25ng/ml, 24 hours): rescued
rescue of cell growth in cells expressing shMT1-MMP (melanoma cell lines; [8]): did not rescue cell growth
